Measured values: ChEMBL document CHEMBL4706616, “Design, synthesis, and evaluation of substituted 2-acylamide-1,3-benzo[d]zole analogues as agents against MDR- and XDR-MTB” (Eur J Med Chem, 2021)
pIC50: −log10 of the molar value. In brackets after ≈: the same amount, converted by molar mass.

Legend:
[1] = tested on: Mycobacterium tuberculosis; assay: Antitubercular activity against Mycobacterium tuberculosis H37Rv assessed as bacterial growth inhibition by MABA; type: functional
[2] = tested on: HEK293; assay: Cytotoxicity against human HEK293 cells assessed as reduction in cell viability incubated for 48 hrs by CCK8 assay; type: cell-based; conditions: HEK293, 48 h
[3] = Cmax in Sprague-Dawley rat at 40 mg/kg, po measured upto 8 hrs by LC-MS/MS analysis; type: ADME, organism-based; parameters: route oral, dose 40 mg/kg, time <=8; conditions: in vivo
Outline: (§1)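 Male SPF SD rats (180–220 g), fasted overnight, fed 4 h post-dose; single 40 mg/kg oral dose suspended in 5% DMSO/10% Solutol/85% water; n=3. Jugular blood at 0.25–8 h, plasma protein precipitated with MeOH containing internal standard, analysed by LC-MS/MS; AUC, Cmax, Tmax, MRT from plasma concentration data; mean ± SD.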

[4] = Selectivity index, ratio of IC50 for human HEK293 cells to MIC for Mycobacterium tuberculosis; type: toxicity; conditions: read-out: Selectivity Index
Outline: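 Ratio of HEK-293 IC50 (µM) to anti-Mtb MIC (µM).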

[5] = Tmax in Sprague-Dawley rat at 40 mg/kg, po measured upto 8 hrs by LC-MS/MS analysis; type: ADME, organism-based; conditions: in vivo; outline: as §1
[6] = AUC (0 to t) in Sprague-Dawley rat at 40 mg/kg, po measured upto 8 hrs by LC-MS/MS analysis; type: ADME, organism-based; parameters: route oral, dose 40 mg/kg, time <=8; conditions: in vivo; outline: as §1
[7] = Mean residence time in Sprague-Dawley rat at 40 mg/kg, po measured upto 8 hrs by LC-MS/MS analysis; type: ADME, organism-based; conditions: in vivo; outline: as §1
[8] = tested on: Staphylococcus epidermidis; assay: Antibacterial activity against methicillin-sensitive Staphylococcus epidermidis ATCC 12228 assessed as bacterial growth inhibition incubated for 18 hrs by agar dilution method; type: functional
[9] = tested on: Pseudomonas aeruginosa; assay: Antibacterial activity against Pseudomonas aeruginosa ATCC 27853 assessed as bacterial growth inhibition incubated for 18 hrs by agar dilution method; type: functional
[10] = tested on: Klebsiella pneumoniae; assay: Antibacterial activity against ESBLs negative Klebsiella pneumoniae 7 assessed as bacterial growth inhibition incubated for 18 hrs by agar dilution method; type: functional
[11] = tested on: Enterococcus faecalis; assay: Antibacterial activity against Vancomycin-susceptible Enterococcus faecalis ATCC 29212 assessed as bacterial growth inhibition incubated for 18 hrs by agar dilution method; type: functional
[12] = tested on: Staphylococcus aureus; assay: Antibacterial activity against methicillin-sensitive Staphylococcus aureus ATCC 29213 assessed as bacterial growth inhibition incubated for 18 hrs by agar dilution method; type: functional
[13] = Acute toxicity in BALB/c mouse at 1000 mg/kg, po measured after 7 days; type: organism-based; conditions: in vivo, 168 h, time 7 day
Outline: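 SPF female BALB/c mice, 18–22 g, groups of six; single 1000 mg/kg oral gavage in 0.5% CMC-Na; housed at 20–24°C; surviving mice counted over the observation period (14 days per methods, 7 days per results text).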

[14] = tested on: Acinetobacter calcoaceticus; assay: Antibacterial activity against Acinetobacter calcoaceticus ATCC 19606 assessed as bacterial growth inhibition incubated for 18 hrs by agar dilution method; type: functional
[15] = tested on: Enterococcus faecium; assay: Antibacterial activity against vancomycin-resistant Enterococcus faecium ATCC 700221 assessed as bacterial growth inhibition incubated for 18 hrs by agar dilution method; type: functional
[16] = tested on: Klebsiella pneumoniae; assay: Antibacterial activity against ESBLs positive Klebsiella pneumoniae ATCC 700603 assessed as bacterial growth inhibition incubated for 18 hrs by agar dilution method; type: functional
[17] = tested on: Escherichia coli; assay: Antibacterial activity against ESBLs negative Escherichia coli ATCC 25922 assessed as bacterial growth inhibition incubated for 18 hrs by agar dilution method; type: functional
[18] = tested on: Staphylococcus aureus; assay: Antibacterial activity against methicillin-resistant Staphylococcus aureus ATCC 33591 assessed as bacterial growth inhibition incubated for 18 hrs by agar dilution method; type: functional

SMILES: Cc1nnsc1C(=O)Nc1nc2c(Br)cccc2o1
- MIC [1]: 1.47 µM (≈ 0.499 µg/mL)
- pIC50 [2]: 4.98

SMILES: Cc1nnsc1C(=O)Nc1nc2c(Oc3ncccn3)cccc2o1
- Cmax [3]: 6.93 ng/mL
- selectivity ratio [4]: > 18
- Tmax [5]: 2.83 h
- AUC(0-t) at 8 h [6]: 38 ng·h/mL
- MRT [7]: 4.12 h
- MIC [1]: 2.82 µM (≈ 0.999 µg/mL)
- pIC50 [2]: < 4.00

SMILES: Cc1nnsc1C(=O)Nc1nc2cc(-c3cccnc3)ccc2o1
- MIC [1]: 2.96 µM (≈ 0.999 µg/mL)
- pIC50 [2]: 4.26

SMILES: O=C(Nc1nc2ccccc2o1)c1ccco1
- MIC [1]: 17.5 µM (≈ 4 µg/mL)
- pIC50 [2]: < 4.00

SMILES: Cc1nnsc1C(=O)Nc1nc2c(-c3ccccn3)cccc2o1
- MIC [1]: 23.7 µM (≈ 8 µg/mL)

SMILES: Cc1ccc2oc(NC(=O)c3snnc3C)nc2c1
- MIC [1]: 1.82 µM (≈ 0.499 µg/mL)
- pIC50 [2]: 4.66

SMILES: Cc1nnsc1C(=O)Nc1nc2ccccc2o1
- MIC [1]: 0.48 µM (≈ 0.125 µg/mL)
- pIC50 [2]: 4.71

SMILES: CC[C@@H](CO)NCCN[C@@H](CC)CO [ETHAMBUTOL]
- MIC [1]: < 2.45 µM

SMILES: O=C(Nc1nc2ccccc2o1)c1ccccc1
- MIC [1]: 269 µM (≈ 64 µg/mL)
- pIC50 [2]: < 4.00

SMILES: O=C(Nc1nc2ccccc2o1)c1cccs1
- MIC [1]: 16.4 µM (≈ 4 µg/mL)
- pIC50 [2]: 4.09

SMILES: Cc1nnsc1C(=O)Nc1nc2ccccc2[nH]1
- MIC [1]: 30.9 µM (≈ 8 µg/mL)
- pIC50 [2]: < 4.00

SMILES: NNC(=O)c1ccncc1 [ISONIAZID]
- MIC [1]: < 3.65 µM

SMILES: CO[C@H]1/C=C/O[C@@]2(C)Oc3c(C)c(O)c4c(O)c(c(/C=N/N5CCN(C)CC5)c(O)c4c3C2=O)NC(=O)/C(C)=C\C=C\[C@H](C)[C@H](O)[C@@H](C)[C@@H](O)[C@@H](C)[C@H](OC(C)=O)[C@@H]1C [RIFAMPIN]
- MIC [1]: < 0.61 µM

SMILES: Cc1nnsc1C(=O)Nc1nc2cc(-c3ccccn3)ccc2o1
- Cmax [3]: 9050 ng/mL
- selectivity ratio [4]: > 270
- MIC [8]: 2.96 µM (≈ 0.999 µg/mL)
- Tmax [5]: ≥ 8 h
- AUC(0-t) at 8 h [6]: 27800 ng·h/mL
- MRT [7]: 5.59 h
- MIC [1]: 0.74 µM (≈ 0.25 µg/mL)
- MIC [9]: > 379 µM
- MIC [10]: > 379 µM
- MIC [11]: 11.9 µM (≈ 4 µg/mL)
- MIC [12]: 5.93 µM (≈ 2 µg/mL)
- Activity [13]: Non-Toxic
- MIC [14]: > 379 µM
- MIC [15]: 5.93 µM (≈ 2 µg/mL)
- pIC50 [2]: < 4.00
- MIC [16]: > 379 µM
- MIC [17]: > 379 µM
- MIC [18]: 1.48 µM (≈ 0.499 µg/mL)

SMILES: Cc1nnsc1C(=O)Nc1nc2cc(F)ccc2o1
- MIC [1]: 0.45 µM (≈ 0.125 µg/mL)
- pIC50 [2]: 4.38

SMILES: Cc1nnsc1C(=O)Nc1nc2ccccc2s1
- MIC [1]: 28.9 µM (≈ 8 µg/mL)
- pIC50 [2]: < 4.00

SMILES: Cc1nnsc1C(=O)Nc1nc2cc(Br)ccc2o1
- MIC [1]: 2.95 µM (≈ 1 µg/mL)
- pIC50 [2]: 4.35

SMILES: CN[C@@H]1[C@H](O[C@H]2[C@H](O[C@H]3[C@H](O)[C@@H](O)[C@H](N=C(N)N)[C@@H](O)[C@@H]3N=C(N)N)O[C@@H](C)[C@]2(O)C=O)O[C@@H](CO)[C@H](O)[C@H]1O [STREPTOMYCIN]
- MIC [1]: < 0.69 µM

SMILES: Cc1nnsc1C(=O)Nc1nc2c(OCc3ccccn3)cccc2o1
- MIC [1]: 5.44 µM (≈ 2 µg/mL)
- pIC50 [2]: 4.21

SMILES: Cc1nnsc1C(=O)Nc1nc2ncccc2o1
- MIC [1]: 7.66 µM (≈ 2 µg/mL)
- pIC50 [2]: 4.82

SMILES: Cc1nnsc1C(=O)Nc1nc2c(ccc3ncccc32)o1
- MIC [1]: 103 µM (≈ 32 µg/mL)
- pIC50 [2]: 4.23

SMILES: Cc1nnsc1C(=O)Nc1nc2cc(-c3ccncc3)ccc2o1
- MIC [1]: 1.48 µM (≈ 0.499 µg/mL)

SMILES: Cc1nnsc1C(=O)Nc1nc2c(ccc3ccccc32)o1
- MIC [1]: 103 µM (≈ 32 µg/mL)
- pIC50 [2]: 4.09

SMILES: COC(=O)c1ccc2oc(NC(=O)c3snnc3C)nc2c1
- MIC [1]: 3.14 µM (≈ 1 µg/mL)

SMILES: O=C(Nc1nc2ccccc2o1)c1ccc(Cl)s1
- MIC [1]: 14.3 µM (≈ 4 µg/mL)

SMILES: Cc1nnsc1C(=O)Nc1nc2cc(C(C)(C)C)ccc2o1
- Cmax [3]: 6840 ng/mL
- selectivity ratio [4]: 17
- MIC [8]: 6.32 µM (≈ 2 µg/mL)
- Tmax [5]: ≥ 8 h
- AUC(0-t) at 8 h [6]: 24800 ng·h/mL
- MRT [7]: 5.26 h
- MIC [1]: 0.4 µM (≈ 0.127 µg/mL)
- MIC [9]: > 405 µM
- MIC [10]: > 405 µM
- MIC [11]: 12.6 µM (≈ 4 µg/mL)
- MIC [12]: 6.32 µM (≈ 2 µg/mL)
- Activity [13]: Non-Toxic
- MIC [14]: > 405 µM
- MIC [15]: 12.6 µM (≈ 4 µg/mL)
- pIC50 [2]: 5.17
- MIC [16]: > 405 µM
- MIC [17]: > 405 µM
- MIC [18]: 6.32 µM (≈ 2 µg/mL)

SMILES: Cc1nnsc1C(=O)Nc1nc2cc(Cl)ccc2o1
- selectivity ratio [4]: 4
- MIC [1]: 0.42 µM (≈ 0.124 µg/mL)
- Activity [13]: Non-Toxic
- pIC50 [2]: 5.18

SMILES: Cc1nnsc1C(=O)Nc1nc2cc(-c3cnn(C)c3)ccc2o1
- MIC [1]: 1.47 µM (≈ 0.5 µg/mL)

SMILES: Cc1nnsc1C(=O)Nc1nc2ccc(C(C)(C)C)cc2o1
- MIC [1]: 3.16 µM (≈ 1 µg/mL)
- pIC50 [2]: 5.62

SMILES: Cc1nnsc1C(=O)Nc1nc2ccc(Cl)cc2o1
- MIC [1]: 0.42 µM (≈ 0.124 µg/mL)
- pIC50 [2]: 5.15

SMILES: Cc1nnsc1C(=O)Nc1nc2cc(N3CCOCC3)ccc2o1
- MIC [1]: 11.6 µM (≈ 4 µg/mL)
- pIC50 [2]: 4.74

SMILES: Cc1nnsc1C(=O)Nc1nc2c(ccc3cccnc32)o1
- MIC [1]: 103 µM (≈ 32 µg/mL)

SMILES: COC(=O)c1ccc(-c2ccc3oc(NC(=O)c4snnc4C)nc3c2)cc1
- MIC [1]: 1.27 µM (≈ 0.501 µg/mL)
